H9c2 protect – protects H9c2 cardiomyocytes from peroxide injury; H2O2 injury protection, ATPLite, 2 h; protection from H2O2 cell death, % at 20 µM; 360,000 tested, 0.63% active; AID 588492;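 active means compounds giving at least 50% protection of heart cells from peroxide-induced death in the single-dose screen, raw or plate-pattern-corrected value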;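 further: 0% = DMSO wells with peroxide and 100% = DMSO wells without peroxide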
ASAP1 GAP inh – inhibitors of human ASAP1 ArfGAP activity; Q9ULH1; ASAP1-stimulated ARF1 GTP hydrolysis, GDP FP detection; inhibition, % at 16.5 µM; 360,000 tested, 0.19% active; in the data active means inhibition above about 25%;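 further: 0% = vehicle with enzyme and substrate and 100% = no enzyme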
Neddylation inh – blocks human cullin neddylation; P61081+Q13564; TR-FRET cullin neddylation, biochemical; inhibition, % at 25 µM; 360,000 tested, 0.58% active; AID 651699; in the data active means inhibition above about 36%
ARFGAP1 inhibitor – inhibitors of rat ARFGAP1. Q62848. Arfgap1-stimulated ARF1 GTP hydrolysis, GDP FP detection. inhibition, % at 16.5 µM. 360,000 tested, 0.26% active. AID 651572;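 active means inhibition above a per-plate limit, mean inhibition of low control wells plus 3 SD, cut at about 25% in these data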;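 further: 0% = DMSO wells with enzyme and 100% = wells lacking Arfgap1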
Target sequence (Q62848 1-136 limits assumed): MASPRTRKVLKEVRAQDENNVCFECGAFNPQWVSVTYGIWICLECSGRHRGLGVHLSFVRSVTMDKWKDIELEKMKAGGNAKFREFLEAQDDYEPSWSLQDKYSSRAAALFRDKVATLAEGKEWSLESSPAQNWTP
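Material: rat Arfgap1 GAP domain (His6, aa 1-136), purified enzyme. Also added: human ARF1(Δ1-17)-GTP substrate. Compound dosing: 16.5 µM single point, 1.26% DMSO. Timing: enzyme reaction 120 min at 25 °C after 20 min preincubation. Signal: GDP detection by fluorescence polarization. Read-out basis: percent inhibition of GAP-stimulated GDP formation, scaled between DMSO and no-Arfgap1 medians.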
ARFGAP1 inh conf – confirmation of rat ARFGAP1 inhibitors; shares compounds with ARFGAP1 inhibitor; ARFGAP1-stimulated ARF1 GTP hydrolysis, GDP tracer FP; inhibition, % at 16.5 µM; 890 tested, 30% active;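 active means average inhibition over triplicates above the hit cutoff set in the earlier primary screen, cut at about 25% in these data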;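 further: 0% = Arfgap1 plus ARF1-GTP with DMSO and 100% = wells lacking Arfgap1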
Target sequence (Q62848 whole entry, looked up): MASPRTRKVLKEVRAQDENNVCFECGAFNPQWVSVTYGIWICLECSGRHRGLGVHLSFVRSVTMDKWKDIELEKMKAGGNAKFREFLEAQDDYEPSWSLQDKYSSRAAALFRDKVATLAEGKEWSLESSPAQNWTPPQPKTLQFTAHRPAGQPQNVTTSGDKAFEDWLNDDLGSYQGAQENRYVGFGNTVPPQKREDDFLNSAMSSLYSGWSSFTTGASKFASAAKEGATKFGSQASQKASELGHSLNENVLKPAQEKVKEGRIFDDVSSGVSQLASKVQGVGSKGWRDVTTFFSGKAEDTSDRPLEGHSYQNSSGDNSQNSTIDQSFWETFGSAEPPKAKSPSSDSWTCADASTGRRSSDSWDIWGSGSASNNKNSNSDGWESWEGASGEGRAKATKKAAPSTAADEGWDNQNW
* marks the source's active call; other numbers are inactive results. Hits are enriched below; roughly 1.6% of the tested compounds scored in any of these assays.

Results for COc1ccc(N)cc1CN1CCN(c2ncc(Cc3ccccc3)cn2)CC1 ?
ASAP1 GAP inh: 3; ARFGAP1 inhibitor: 8

How did CC(NC1=CC(=O)c2cccnc2C1=O)C(O)c1ccccc1 (stereo not drawn) do in these assays?
H9c2 protect: -18; ASAP1 GAP inh: 17; Neddylation inh: -48; ARFGAP1 inhibitor: 27*; ARFGAP1 inh conf: -9

Results for COc1cccc(-c2cnc3c(NC(C)=O)cc(-c4cccc(C(=O)NCCN(C)C)c4)cn23)c1 ?
H9c2 protect: -11; ASAP1 GAP inh: 10; Neddylation inh: 7; ARFGAP1 inhibitor: 44*; ARFGAP1 inh conf: 18

How did Cc1ccccc1OCC(=O)N(Cc1cccs1)C1CCS(=O)(=O)C1 (stereo not drawn) do in these assays?
H9c2 protect: 0; ASAP1 GAP inh: 10; Neddylation inh: -9; ARFGAP1 inhibitor: 25*; ARFGAP1 inh conf: -1

How did Cc1ccc(NC(=O)c2ccc(Cl)c(NC(=O)c3cccs3)c2)cc1 do in these assays?
H9c2 protect: -5; ASAP1 GAP inh: 9; Neddylation inh: 1; ARFGAP1 inhibitor: -5

What do the screens show for `COC(=O)c1cc2ccccc2c([N+](=O)[O-])c1O`?
H9c2 protect: 0; ASAP1 GAP inh: 2; Neddylation inh: -50; ARFGAP1 inhibitor: -1

Results for Cc1ccc(C2CC(c3cccs3)=NN2C(=O)CCl)cc1 (stereo not drawn) ?
H9c2 protect: -7; ASAP1 GAP inh: -6; ARFGAP1 inhibitor: 13

What do the screens show for `CCOC(=O)[C@]12CCC=C1N(Cc1cccc3ccccc13)C(=O)[C@H](CC(=O)NCc1ccc(OC)c(OC)c1)C2`?
ASAP1 GAP inh: 2; Neddylation inh: 4; ARFGAP1 inhibitor: 10

What do the screens show for `O=C(COc1ccc(Cl)cc1Cl)NCCSc1ccc(Cl)cc1`?
H9c2 protect: -12; ASAP1 GAP inh: 4; Neddylation inh: 0; ARFGAP1 inhibitor: 29*; ARFGAP1 inh conf: -2

How did CCOC(=O)c1oc2ccccc2c1NC(=O)c1ccc(Cl)s1 do in these assays?
H9c2 protect: -3; ASAP1 GAP inh: 0; Neddylation inh: -3; ARFGAP1 inhibitor: 32*; ARFGAP1 inh conf: 6

What do the screens show for `CS(=O)(=O)Nc1cccc(C2=NN(S(=O)(=O)c3ccccc3)C(c3ccco3)C2)c1` (stereo not drawn)?
H9c2 protect: -6; ASAP1 GAP inh: -7; Neddylation inh: 8; ARFGAP1 inhibitor: 32*; ARFGAP1 inh conf: -6

What do the screens show for `CN(CC(=O)NCC1CCCO1)S(=O)(=O)c1ccc2ccccc2c1` (stereo not drawn)?
H9c2 protect: -3; ASAP1 GAP inh: 3; Neddylation inh: 4; ARFGAP1 inhibitor: 32*; ARFGAP1 inh conf: 1

Results for O=C(NCCc1nc2ccccc2[nH]1)c1cccc(Br)c1 ?
H9c2 protect: 3; ASAP1 GAP inh: -3; Neddylation inh: -1; ARFGAP1 inhibitor: 25*; ARFGAP1 inh conf: -2

What do the screens show for `COc1ccc(OC)c(-c2nnc3n2N=C(c2ccc(OC)c(OC4CCOC4)c2)CS3)c1` (stereo not drawn)?
H9c2 protect: 30; ASAP1 GAP inh: -1; Neddylation inh: 2; ARFGAP1 inhibitor: 26*; ARFGAP1 inh conf: -2

Results for Cc1cc(C)c(C2=NOC3c4ccccc4OCC23)c(C)c1 (stereo not drawn) ?
ASAP1 GAP inh: -4; ARFGAP1 inhibitor: 7

What do the screens show for `COc1cccc(-c2ccc(C#N)c(OC(=O)c3c(Cl)cccc3Cl)n2)c1`?
H9c2 protect: 6; ASAP1 GAP inh: 1; ARFGAP1 inhibitor: -3

Results for CC(C)Cn1c(N)c(C(=O)CSc2nc3ncc(Cl)cc3[nH]2)c(=O)n(C)c1=O ?
H9c2 protect: 1; ASAP1 GAP inh: 11; Neddylation inh: -37; ARFGAP1 inhibitor: 25*; ARFGAP1 inh conf: 10

Results for O=C(/C=C\c1ccco1)Nc1nc(-c2ccccc2)cs1 ?
H9c2 protect: 4; ASAP1 GAP inh: 8; Neddylation inh: 3; ARFGAP1 inhibitor: 5

Results for O=C(Nc1nc2ccc(SC(F)F)cc2s1)c1ccc(NS(=O)(=O)c2ccc(F)c(F)c2)cc1 ?
H9c2 protect: -19; ASAP1 GAP inh: 19; ARFGAP1 inhibitor: 26*; ARFGAP1 inh conf: 30*

Results for COc1cccc(NC(=O)CCC(=O)Nc2ccc3nc(N4CCOCC4)cc(C)c3c2)c1 ?
H9c2 protect: 8; ASAP1 GAP inh: 3; Neddylation inh: 43*; ARFGAP1 inhibitor: -14

How did CCN1C(=O)c2cccc3c(S(=O)(=O)NCCc4c[nH]c5ccccc45)ccc1c23 do in these assays?
H9c2 protect: 14; ASAP1 GAP inh: -4; Neddylation inh: 22; ARFGAP1 inhibitor: 5

What do the screens show for `O=c1[nH]c(/C=C2\C=Nc3ccccc32)c(O)n1Cc1ccccc1F`?
H9c2 protect: -10; ASAP1 GAP inh: 16; Neddylation inh: -10; ARFGAP1 inhibitor: 25*; ARFGAP1 inh conf: 16

How did Nc1nonc1-c1nc2ccccc2n1Cc1ccc(Cl)cc1 do in these assays?
H9c2 protect: -7; ASAP1 GAP inh: 8; Neddylation inh: 1; ARFGAP1 inhibitor: 25*; ARFGAP1 inh conf: 1

Results for Cc1onc(-c2ccccc2)c1C(=O)NNC(=O)c1ccccc1Br ?
H9c2 protect: -5; ASAP1 GAP inh: 4; Neddylation inh: -13; ARFGAP1 inhibitor: 1

What do the screens show for `O=C(CN1CCOCC1)N1N=C(c2cccs2)CC1c1cccs1` (stereo not drawn)?
H9c2 protect: 2; ASAP1 GAP inh: 1; Neddylation inh: 22; ARFGAP1 inhibitor: 9

How did CCC[C@@H]1CCCO[C@@](C(=O)NCCN2CCOCC2)(C(F)(F)F)C1 do in these assays?
H9c2 protect: -3; ASAP1 GAP inh: 6; Neddylation inh: -26; ARFGAP1 inhibitor: 31*; ARFGAP1 inh conf: -5

What do the screens show for `CNC(=O)[C@@H]1C[C@H]1[C@@H](NC(=O)OCc1ccccc1)c1ccccc1`?
H9c2 protect: 8; ASAP1 GAP inh: 4; Neddylation inh: -18; ARFGAP1 inhibitor: 25*; ARFGAP1 inh conf: 2

Results for Cn1cc(-c2coc3c(C(=O)Nc4ccccc4)cccc23)cn1 ?
H9c2 protect: 12; ASAP1 GAP inh: 9; Neddylation inh: 2; ARFGAP1 inhibitor: 5

What do the screens show for `N#Cc1ccsc1NC(=O)COC(=O)c1ccc2ccccc2c1`?
H9c2 protect: -8; ASAP1 GAP inh: 23; Neddylation inh: -19; ARFGAP1 inhibitor: 27*; ARFGAP1 inh conf: 20

What do the screens show for `O=C(Nc1cccc2c1[nH]c(=O)c1ccccc12)C(F)(F)F`?
H9c2 protect: 36; ASAP1 GAP inh: 6; Neddylation inh: 1; ARFGAP1 inhibitor: -3

How did COc1ccc(NC(=O)c2cc(-c3cc(Cl)ccc3OC)n[nH]2)cc1OC do in these assays?
H9c2 protect: 32; ASAP1 GAP inh: 11; Neddylation inh: 3; ARFGAP1 inhibitor: 28*; ARFGAP1 inh conf: 22

Results for COCC1CN(CCc2ccc(F)cc2)S(=O)(=O)c2c(OCCN3C(=O)[C@@H]4[C@H](C3=O)[C@@H]3C=C[C@H]4C3)cccc2O1 (stereo partly drawn) ?
ASAP1 GAP inh: -3; ARFGAP1 inhibitor: -8

Results for O=C(NNC(=S)Nc1ccc(Cl)c(Cl)c1)c1ccccn1 ?
H9c2 protect: 37; ASAP1 GAP inh: -5; Neddylation inh: 33; ARFGAP1 inhibitor: 26*; ARFGAP1 inh conf: -1

Screens (PubChem BioAssay)
